Dynein cargo inh: dynein cargo transport inhibition. 3617.4 mouse cells, GR-EGFP nuclear translocation imaging; test concentration mostly 20 µM; stimulated with dexamethasone, 1 µM; stronger effect = lower value. z-score, hits read low. 220,000 tested, 0.47% active;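 active means plate z-score of nuclear minus cytoplasmic receptor signal below a set negative limit, without overly bright fluorescence or cell loss, cut at about -3.5 in these data, passing the limit was not always enough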;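 further: z-score of nuclear minus cytoplasmic ring GR-EGFP intensity difference per well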
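Also added: dexamethasone, 1.0 µM final. Medium: tet-free, stripped-serum medium. Detection: fixed, Hoechst-stained cells imaged at 10x for EGFP. Read-out: nuclear-to-cytoplasmic GR-EGFP distribution per well. Times: induction 48 h, compound 1 h, agonist 30 min.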
MT stabilize HCS: stabilizes microtubules in HeLa cells. 200,000 tested, 0.83% active. HeLa tubulin immunostaining HCS, 24 h; share of cells brighter than vehicle mean+2SD. AID 2205. % tubulin-high responders, % at 10 µM;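 active means plate Z-score above 3 for both tubulin-high and condensed-nucleus cell shares, with cell loss under 80%, at 10 µM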;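 further: anti alpha tubulin signal scored within the nucleus-defined area of each cell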
Ins promoter up: MIN6 insulin promoter up-regulation | z-score at 5 µM | MIN6 insulin promoter-GFP reporter, high-content imaging; stronger effect = higher value | AID 1625 | 190,000 tested, 0.3% active;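 active means z-score above 3 at 5 µM with at least 500 cells counted in the well; inconclusive means wells under 500 cells, flagged as cytotoxic or low count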
Autophagy mod: alters autophagy in cells; calls only at 10 µM (by protocol); 190,000 tested, 0.98% active; AID 463193; MEF GFP-LC3 puncta imaging; test concentration mostly 10 µM;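 active means percentage of spot-positive cells more than 3 SD above its plate mean, without a fluorescence outlier flag or 80% toxicity; inconclusive means no clear call, values can overlap the other calls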;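 further: spot-positive cell cutoff set from DMSO-treated cells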
bCat nuc transl: alters nuclear translocation of beta-catenin in HeLa cells; immunofluorescence imaging; nuclear translocation activity, % at 5 µM; 190,000 tested, 0.3% active; AID 1665;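 active means nuclear translocation activity above 50% at 5 µM, with a well cell count of 50 or more; inconclusive means wells under 50 cells across six images, flagged as toxic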;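 further: per-cell ratio of nuclear to cytoplasmic median beta-catenin stain intensity; plate controls were DMSO negative control for no effect and GSK-3 inhibitor IX positive control for full effect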
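System: HeLa cells, endogenous beta-catenin; compound dosing: 5 µM primary single dose, 0.1% DMSO, 0.02–20 µM confirmation series; incubation: 24 h compound exposure at 37°C, 5% CO2; signal: beta-catenin immunofluorescence imaging with DAPI; evaluation: % activation, nuclear-to-cytoplasmic median beta-catenin signal ratio per cell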
* hit, by the source's call; i = inactive; ? = inconclusive; . = not tested or not shown; + = active, no number. In the library only some 2.3% were active in any assay of this set; here they are far more common.

SMILES	Dynein cargo inh	MT stabilize HCS	Ins promoter up	Autophagy mod	bCat nuc transl
CC(C)CCN1CCN(Cc2ccc(Oc3ncccn3)cc2)CC1CCO (centres undefined)	-0.42	3	-0.53	+	1
CC(=O)Nc1ccc(-c2nnn(CC(=O)Nc3ccc4c(c3)OCO4)n2)cc1Cl	-0.24	5	0	+	-2
CC(C)C(=O)NNc1ccc(C(F)(F)F)cn1	-0.19	.	0.25	.	-2
CCN(CC)CCNC(=O)c1c(C)n(-c2ccccc2)c2cc(Br)c(OC)cc12	-5.2	3	0.25	+	0
Cc1ccc(N2CCN(CC(O)COc3cccc4ccccc34)CC2)cc1 (centres undefined)	-0.2	.	-0.05	.	0
COc1ccc(OC)c(-c2cc(-c3cccnc3)nc(N)c2C#N)c1	1.1	.	-0.03	.	1
COc1ccc(NC(=S)N2CCN(c3ncccn3)CC2)c(OC)c1	-0.36	.	0.57	.	0
CN(C)c1ccccc1C(=O)c1ccccc1N(C)C	-0.024	55*	0.23	.	17
O=C(O)CNC(=O)/C(=C\c1ccc2c(c1)OCO2)NC(=O)c1ccc(Br)cc1	-0.32	4	-1.3	i	1
CCOCCCn1c(=NC(=O)c2cccs2)c(C#N)cc2c(=O)n3ccccc3nc21	-0.13	.	0.49	.	0
COc1cccc(NC(=O)N2CCCC2)c1	-0.41	2	0.51	i	0
COc1ccc(C2=NOC(C(=O)Nc3cccnc3Cl)C2)cc1 (centres undefined)	0.51	2	-0.24	+	0
OCC1(Cc2cccc(F)c2)CCN(Cc2ccc3cccc(F)c3n2)CC1	0.18	2	.	+	0
COc1ccc(C(=O)c2ccc(OC)c(OC)c2)cc1OC	-0.33	4	.	i	.
CCOC(=O)c1ccccc1NS(=O)(=O)c1ccc(C)cc1	-0.43	26*	-0.1	i	.
COc1ccc2c(c1)c1nc3ccccc3nc1n2CC(=O)OC(C)C	0.94	2	.	+	.
COc1ccc(NC(=O)/C(C#N)=C\c2ccc(N3CCOCC3)o2)cc1	-1.1	2	.	i	2
N#CC1=C(N)Oc2ccc3ccc(O)cc3c2C1c1cccnc1 (centres undefined)	-1.2	3	-0.92	i	-3
O=C(/C=C/c1cccs1)Nc1nncs1	2.4	.	0.31	.	1
CCOC(=O)Nc1nc(-c2ccccc2)c(C(=O)c2ccc(Cl)cc2)s1	0.59	9	-0.31	i	182*
CCOc1ccc(Oc2ccc(Cl)cc2N)cc1	-0.35	2	-0.3	i	-3
CC/C(=N/Nc1ccccc1)c1cnnc(-c2ccccc2)n1	0.3	5	0.53	+	2
C[C@@H]1CN(Cc2cn(C)nc2-c2cccc(Cl)c2)C[C@H](C)O1	-0.7	5	-0.37	i	-2
COc1ccc(NC(=O)CSc2nc(C)c3c(c2C#N)CCCC3)cc1	-0.92	2	-0.06	i	-2
Cc1cnc(C(=O)Nc2ccccc2-c2nnn(CC(=O)NC3CCCC3)n2)cn1	0.38	5	-0.12	+	-1
SMILES	Dynein cargo inh	MT stabilize HCS	Ins promoter up	Autophagy mod	bCat nuc transl
C=CCN(C(=O)C1=NN(C2CCS(=O)(=O)C2)C(=O)CC1)c1nc(-c2ccc([N+](=O)[O-])cc2)cs1 (centres undefined)	2	2	-0.12	+	-1
O=C(c1ccccc1Cl)N1CCc2ccccc2C1	-0.77	3	0.1	i	-1
Cn1nnnc1N=N/C(=N/Nc1ccccc1)c1ccccc1	-0.0068	.	-0.16	.	-1
COc1ccc2o/c(=N\O)c(C(=O)Nc3ccccc3OC)cc2c1	-4.2*	2	-0.2	i	1
COc1ccc(N(C(=O)c2ccco2)S(=O)(=O)c2cc(Cl)c(Cl)cc2Cl)cc1	0.45	33*	-0.32	i	.
Cc1nc2ccccc2n1-c1nc(-c2ccco2)cc(C(F)(F)F)n1	-0.36	32	?	+	12
CCc1nnc2n1N=C(c1ccc(OC)cc1)CS2	-0.37	19	.	i	26
CC(C)c1ccc(N2C(=O)CC(Sc3ncn[nH]3)C2=O)cc1 (centres undefined)	0.81	1	-0.14	i	.
Clc1nc(-c2cccnc2)nc2scc(-c3ccccc3)c12	-1.9	5	0.02	i	0
CC(=O)OC1COC(OC2C(O)C(C)OC(OC3C(OC4CCC5(C)C(CCC6(C)C5CC=C5C7CC(C)(C)CCC7(C(=O)O)CCC56C)C4(C)CO)OCC(O)C3O)C2O)C(O)C1OC(C)=O (centres undefined)	-5.3*	2	-0.72	i	-3
CCN(CC)S(=O)(=O)c1cccc(NC(=O)COC(=O)c2cccs2)c1	0.39	7	-0.18	i	-5
COC(=O)c1cc(C(=O)c2ccc(Cl)cc2)n2c(=O)/c(=C\N(C)C)sc12	-0.34	3	.	+	6
O=[N+]([O-])c1cc(Cl)ccc1Sc1cccc2cccnc12	1.4	3	-0.75	i	.
CN1CCN(NC(=S)Nc2ccc(Oc3ccccc3)cc2)CC1	0.26	6	-0.14	i	0
O=c1[nH]oc2cc(Cl)ccc12	0.52	.	0.91	.	0
CCN(CC)CCn1c2ccccc2c2cnc(N)c(C#N)c21	-0.17	3	-0.33	+	-2
O=C(c1ccccc1)c1ccc(COC(=O)c2cnccn2)cc1	0.32	3	0.01	i	-1
CCOc1ccc2c(c1)C(C)=CC(C)(C)N2S(=O)(=O)c1ccc(C)cc1	1.3	6	-3.3	i	44
COC(=O)c1cc(C(=O)c2ccccc2)n2c(=O)/c(=C\N(C)C)sc12	0.85	.	0.78	.	0
CC(OC(=O)c1oc2ccccc2c1COc1ccccc1)C(=O)NC(N)=O (centres undefined)	0.62	5	0.46	+	-1
Cc1ccc(-c2csc3nc4c5ccccc5c(NCCCN(C)C)nn4c(=O)c23)cc1	-6	77*	-0.3	+	6
Cc1cc(C(=O)CSc2nnnn2-c2ccccc2)c(C)n1-c1ccc2c(c1)OCO2	-0.56	3	-0.98	i	2
COc1ccccc1/C=C/C(=O)c1c2c(c(C)[nH]c1=O)CCCC2	-2.5	12	1.8	+	2
CC(C)CC(=O)Nc1nc2ccc(S(=O)(=O)N3CCOCC3)cc2s1	0.7	49*	-0.53	i	2
CCOc1ccc(C(C)C)cc1S(=O)(=O)n1ccnc1C	0.031	3	-0.39	i	-3
C=C1CCN([C@H](C(=O)NCc2ccc(OC)cc2)C(C)C)S(=O)(=O)c2ccccc21	-0.21	.	2.4	.	2
CCN(CC)S(=O)(=O)c1cccc(NC2=NCCCCC2)c1	-0.48	.	0.27	.	1
CCc1ccc(/C=C2/C(=O)N(c3ccccc3)C(=S)N2CC(=O)OC)s1	-1.8	4	-0.52	+	1
